Reference: ChEMBL document CHEMBL1149914 (J Med Chem, 2008)

Columns and labels:
[1] = Ratio of Ki for SERT to Ki for DAT
Summary of the method: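 SERT Ki divided by DAT Ki. Both come from [125I]RTI-55 (0.01 nM) binding in pH 7.4 sodium phosphate/BSA buffer with protease inhibitors, run in triplicate for 18–24 h at 4 °C.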

[2] = target: Sodium-dependent serotonin transporter (Homo sapiens, UniProt P31645); experiment: Displacement of [125I]RTI55 from SERT
Summary of the method: (§1)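 [125I]RTI-55 at 0.01 nM (s.a. 2200 Ci/mmol) competitive binding. Drugs and blocker in 55.2 mM sodium phosphate pH 7.4 with 1 mg/mL BSA. Radioligand in the same buffer with chymostatin 25 μg/mL, leupeptin 25 μg/mL, EDTA 100 μM and EGTA 100 μM. Triplicate incubation for 18–24 h at 4 °C (equilibrium), 1 mL final volume. Ki derived.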

[3] = target: Sodium-dependent dopamine transporter (Homo sapiens, UniProt Q01959); experiment: Displacement of [125I]RTI55 from DAT; summary of the method: as §1
Chain of Sodium-dependent dopamine transporter (Q01959 whole entry): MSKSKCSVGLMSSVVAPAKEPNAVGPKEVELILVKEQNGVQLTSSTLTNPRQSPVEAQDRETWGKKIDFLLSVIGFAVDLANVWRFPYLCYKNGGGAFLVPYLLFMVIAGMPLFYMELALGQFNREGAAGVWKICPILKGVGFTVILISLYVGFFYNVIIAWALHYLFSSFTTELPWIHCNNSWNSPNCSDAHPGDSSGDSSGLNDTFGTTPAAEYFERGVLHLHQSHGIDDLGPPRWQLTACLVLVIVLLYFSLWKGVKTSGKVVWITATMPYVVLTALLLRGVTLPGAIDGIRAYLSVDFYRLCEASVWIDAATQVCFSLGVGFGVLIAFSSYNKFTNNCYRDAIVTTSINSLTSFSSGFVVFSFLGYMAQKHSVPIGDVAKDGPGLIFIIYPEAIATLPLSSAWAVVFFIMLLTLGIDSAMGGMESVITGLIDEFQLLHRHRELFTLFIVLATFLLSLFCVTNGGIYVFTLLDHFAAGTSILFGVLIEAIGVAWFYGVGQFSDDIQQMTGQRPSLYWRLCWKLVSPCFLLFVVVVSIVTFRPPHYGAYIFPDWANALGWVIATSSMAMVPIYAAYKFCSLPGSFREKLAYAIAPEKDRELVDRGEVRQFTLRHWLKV

Chain of Sodium-dependent serotonin transporter (P31645 whole entry): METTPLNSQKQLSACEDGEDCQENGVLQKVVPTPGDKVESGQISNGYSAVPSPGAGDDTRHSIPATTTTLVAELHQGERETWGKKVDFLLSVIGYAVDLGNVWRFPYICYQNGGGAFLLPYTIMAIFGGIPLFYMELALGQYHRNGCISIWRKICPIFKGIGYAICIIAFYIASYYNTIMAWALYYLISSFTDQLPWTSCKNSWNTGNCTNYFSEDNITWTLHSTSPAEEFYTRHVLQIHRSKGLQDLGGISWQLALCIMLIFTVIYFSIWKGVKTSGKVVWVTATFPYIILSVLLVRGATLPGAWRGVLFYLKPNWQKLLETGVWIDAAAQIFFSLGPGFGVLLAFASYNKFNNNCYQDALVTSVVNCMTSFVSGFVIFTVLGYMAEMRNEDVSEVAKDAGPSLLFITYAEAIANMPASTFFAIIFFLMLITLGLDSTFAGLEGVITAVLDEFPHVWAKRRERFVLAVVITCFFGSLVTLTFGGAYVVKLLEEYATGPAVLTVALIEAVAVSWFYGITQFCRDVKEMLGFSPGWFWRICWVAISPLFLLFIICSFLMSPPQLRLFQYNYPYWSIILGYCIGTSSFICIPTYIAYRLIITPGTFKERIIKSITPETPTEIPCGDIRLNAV

SMILES	Ratio Ki [1]	Ki [2]	Ki [3]
CC(O)(Cc1ccccc1)CN1CCN(CCOC(c2ccccc2)c2ccccc2)CC1 (centres undefined)	14	2 µM	–
CC(Cc1ccccc1)CN1CCN(CCOC(c2ccc(F)cc2)c2ccc(F)cc2)CC1 (single isomer, unassigned; (-)) [listing 1 of 2 here]	11	–	–
CC(Cc1ccccc1)CN1CCN(CCOC(c2ccc(F)cc2)c2ccc(F)cc2)CC1 (stereo in doubt; (+)-7) [listing 1 of 2 here]	–	0.12 µM	–
CC(Cc1ccccc1)CN1CCN(CCOC(c2ccc(F)cc2)c2ccc(F)cc2)CC1 (single isomer, unassigned; (-)) [listing 2 of 2 here]	–	0.19 µM	–
C=C(CCN1CCN(CCOC(c2ccc(F)cc2)c2ccc(F)cc2)CC1)c1ccccc1	11	0.19 µM	–
CC(Cc1ccccc1)CN1CCN(CCOC(c2ccc(F)cc2)c2ccc(F)cc2)CC1 (stereo in doubt; (+)-7) [listing 2 of 2 here]	7	–	–
O[C@@H](Cc1ccccc1)CN1CCN(CCOC(c2ccc(F)cc2)c2ccc(F)cc2)CC1	307	0.23 µM	0.00075 µM
Fc1ccc(C(OCCN2CCN(CCc3ccccc3)CC2)c2ccc(F)cc2)cc1	5	0.036 µM	0.008 µM
O[C@H](Cc1ccccc1)CN1CCN(CCOC(c2ccc(F)cc2)c2ccc(F)cc2)CC1	13	0.16 µM	0.012 µM
C=C(Cc1ccccc1)CN1CCN(CCOC(c2ccccc2)c2ccccc2)CC1	8	3.3 µM	–
Fc1ccc(C(OCCN2CCN(C[C@@H](F)Cc3ccccc3)CC2)c2ccc(F)cc2)cc1	109	0.29 µM	–
N[C@@H](Cc1ccccc1)CN1CCN(CCOC(c2ccc(F)cc2)c2ccc(F)cc2)CC1	2	0.088 µM	–
CC(O)(CCN1CCN(CCOC(c2ccc(F)cc2)c2ccc(F)cc2)CC1)c1ccccc1 (centres undefined)	39	0.15 µM	–
Fc1ccc(C(OCCN2CCN(C[C@H](F)Cc3ccccc3)CC2)c2ccc(F)cc2)cc1	25	0.54 µM	–
O=C(CN1CCN(CCOC(c2ccc(F)cc2)c2ccc(F)cc2)CC1)c1ccccc1	2	0.088 µM	–
N[C@H](Cc1ccccc1)CN1CCN(CCOC(c2ccc(F)cc2)c2ccc(F)cc2)CC1	1	0.022 µM	–
CC(O)(CCN1CCN(CCOC(c2ccccc2)c2ccccc2)CC1)c1ccccc1 (centres undefined)	254	1.8 µM	–
CO[C@@H](Cc1ccccc1)CN1CCN(CCOC(c2ccc(F)cc2)c2ccc(F)cc2)CC1	8	0.22 µM	–
O[C@H](Cc1ccccc1)CN1CCN(CCOC(c2ccccc2)c2ccccc2)CC1	72	1.8 µM	0.025 µM
O=C(CN1CCN(CCOC(c2ccccc2)c2ccccc2)CC1)c1ccccc1	3	1.4 µM	–
FC[C@H](Cc1ccccc1)N1CCN(CCOC(c2ccc(F)cc2)c2ccc(F)cc2)CC1	0.8	0.11 µM	–
CO[C@H](Cc1ccccc1)CN1CCN(CCOC(c2ccc(F)cc2)c2ccc(F)cc2)CC1	9	0.25 µM	–
FC[C@@H](Cc1ccccc1)N1CCN(CCOC(c2ccc(F)cc2)c2ccc(F)cc2)CC1	2	0.19 µM	–
C=C(CCN1CCN(CCOC(c2ccccc2)c2ccccc2)CC1)c1ccccc1	59	1.8 µM	–
O=C(Cc1ccccc1)CN1CCN(CCOC(c2ccccc2)c2ccccc2)CC1	250	2.5 µM	–
C=C(Cc1ccccc1)CN1CCN(CCOC(c2ccc(F)cc2)c2ccc(F)cc2)CC1	4	0.43 µM	–
O[C@@H](Cc1ccccc1)CN1CCN(CCOC(c2ccccc2)c2ccccc2)CC1	957	2.2 µM	0.0023 µM
O=C(Cc1ccccc1)CN1CCN(CCOC(c2ccc(F)cc2)c2ccc(F)cc2)CC1	38	0.25 µM	–
CC(O)(Cc1ccccc1)CN1CCN(CCOC(c2ccc(F)cc2)c2ccc(F)cc2)CC1 (centres undefined)	6	0.31 µM	–
